Variants at the floor of the assay were thinned out.
B1: tRNA (parent)
chain: GUUCCGUUGGCGUAAUGGUAACGCGUCUCCCUCCUAAGGAGAAGACUGCGGGUUCGAGUCCCGUACGGAACG

Variants of: B1
Test: yeast fitness relative to wild type (ratio to wild type); higher = fitter; tRNA-Arg(CCU), competitive growth, 37 C, YPD
Method in brief: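 Amplicons of the tRNA-Arg(CCU) gene were sequenced, 100-nucleotide paired-end, from the start population and from each end population of a pooled yeast competition. The competition, in six parallel replicates, lasted 24 hours in YPD at 37°C. Fitness relative to wild type was calculated from changes in genotype frequencies. Genotypes had to have ≥ 100 starting reads, and estimates < 0.5 were set to 0.5.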
For U16C G68A, the yeast fitness was 0.767. U16C G68C gave a yeast fitness of 0.834. With U16A U19A the yeast fitness was 0.952. U16A U19C gave a yeast fitness of 1.03. U16C A36G G68A gave a yeast fitness of 0.556. U16C C66U gave a yeast fitness of 0.891. Variant U16C G17A C34U A42U U64A G68U has a yeast fitness of no more than 0.5. With U16C C55U A69U the yeast fitness was 0.629. For U16C G67C, the yeast fitness was 0.861. With U16C G25C U53A the yeast fitness was no more than 0.5. U16A G58C showed a yeast fitness of 0.963. Work on U16C A20C A36U C61U yielded a yeast fitness of no more than 0.5. In the case of U16A U32C A37U C49A C60U G68C, the yeast fitness is reported as no more than 0.5. In the case of U16C C22G C27G U53C C61A G68A, the yeast fitness is reported as no more than 0.5. Variant U16A U19C C61A A65U has a yeast fitness of 0.6. In the case of U16C C61U, the yeast fitness is reported as 0.93. For U16C G56A G68A, the yeast fitness was 0.69. With U16C C31U C55U the yeast fitness was 0.659. Variant U16C G18A C24G A45U has a yeast fitness of no more than 0.5. U16C C31G gave a yeast fitness of 0.838. Variant U16C A21G G63C has a yeast fitness of no more than 0.5. U16C A36U G63A gave a yeast fitness of 0.772. U16A G56C A57U C60U showed a yeast fitness of no more than 0.5. For U16C C22U A37U C49A C62U, the yeast fitness was 0.6. For U16C C46G G56A, the yeast fitness was 0.748. In the case of U16C C30U C46A, the yeast fitness is reported as 0.768. Variant U16C C24A has a yeast fitness of 0.668. Variant U16C C24U has a yeast fitness of 0.882. With U16C A20U C30U G39C A45G A69C the yeast fitness was 0.592. In the case of U16C A40G C46A, the yeast fitness is reported as 0.712. Work on U16C C24U C30U yielded a yeast fitness of no more than 0.5. Work on U16C U35C yielded a yeast fitness of 0.609. With U16C A43G U59C the yeast fitness was 0.609. Variant U16C C33U A57G G63C has a yeast fitness of no more than 0.5. U16C C29U G63A showed a yeast fitness of 0.527. Work on U16C A20U C24U C49A yielded a yeast fitness of no more than 0.5. Variant U16C C24G U32A G56A has a yeast fitness of 0.544. With U16C C27G C29U U54C the yeast fitness was 0.568. U16A G50C C66G showed a yeast fitness of no more than 0.5. U16C C22U C33G C55G gave a yeast fitness of 0.53. With U16C G50A the yeast fitness was 0.799. Work on U16C C29G U53A yielded a yeast fitness of no more than 0.5. With U16C U26C G58A the yeast fitness was 1.11. Variant U16C C27U C29A A40G A43C G50U has a yeast fitness of no more than 0.5. Variant U16A U32A A40C C62U has a yeast fitness of no more than 0.5. Variant U16C C30U G41C has a yeast fitness of no more than 0.5. In the case of U16C C31U C33A C34G U35A G52A G67A, the yeast fitness is reported as no more than 0.5. With U16C A45G the yeast fitness was 0.919. For U16C U26A A43U C62U, the yeast fitness was no more than 0.5. U16C C24G G44A C60U G67C gave a yeast fitness of no more than 0.5. In the case of U16C C34U, the yeast fitness is reported as 0.759. With U16C C34G the yeast fitness was 0.609. Work on U16C C22G C66U yielded a yeast fitness of 0.721. Variant U16C A65G A70C has a yeast fitness of 0.786. Variant U16C G51A A65U A70G has a yeast fitness of no more than 0.5. Variant U16C C24U U53C C60G has a yeast fitness of 0.559. With U16C G25C C34U the yeast fitness was 0.544. In the case of U16A G67A, the yeast fitness is reported as 0.926. Work on U16A G67U yielded a yeast fitness of 0.85. U16A U19A A69C showed a yeast fitness of 0.747. U16A G56A gave a yeast fitness of 0.875. In the case of U16A U35A A57G C62G, the yeast fitness is reported as no more than 0.5. In the case of U16C G18A C24G A45U C62A, the yeast fitness is reported as no more than 0.5. Work on U16C G25A U28C G52C yielded a yeast fitness of no more than 0.5. For U16C G51A A65U, the yeast fitness was 0.572. U16C C31G G39A A57U showed a yeast fitness of 0.692. With U16C A42G the yeast fitness was 0.904. With U16C C22G U64C the yeast fitness was 0.625. U16C C60A C62U showed a yeast fitness of 0.55. U16C C30G showed a yeast fitness of 0.708. Work on U16C C30A yielded a yeast fitness of 0.834. U16C G44A gave a yeast fitness of 1.06. U16C C55G gave a yeast fitness of 0.669. With U16C C55A the yeast fitness was 0.664. Variant U16C A40U A65U has a yeast fitness of 0.588. In the case of U16C G48C, the yeast fitness is reported as 0.894. For U16A G50C A65G, the yeast fitness was no more than 0.5. For U16C C22U C24U C29U C49U C60U, the yeast fitness was no more than 0.5. With U16C C29A C55G A70U the yeast fitness was no more than 0.5. In the case of U16C A21U C30U C34G A36C, the yeast fitness is reported as no more than 0.5. Variant U16A G48C has a yeast fitness of 0.967. Variant U16A U54A has a yeast fitness of 0.573. In the case of U16A U54G, the yeast fitness is reported as 0.536. With U16C C33G G39C A69C the yeast fitness was no more than 0.5. U16A G52A A57C C66U gave a yeast fitness of no more than 0.5. Variant U16C A43C A45U C49G has a yeast fitness of 0.722. U16C A37U showed a yeast fitness of 0.683. U16C A37C gave a yeast fitness of 0.678. With U16C C30U C34G C49A A70U the yeast fitness was no more than 0.5. In the case of U16C G25C C34U U64G, the yeast fitness is reported as 0.585. With U16C U32C G39C the yeast fitness was no more than 0.5. With U16C A36U A65U the yeast fitness was no more than 0.5. Work on U16C A21C G41C A43C yielded a yeast fitness of no more than 0.5. U16C C46G C49U gave a yeast fitness of 0.731. In the case of U16C A21C A37G C55A, the yeast fitness is reported as no more than 0.5. With U16C U19A U47A C61A the yeast fitness was 0.792. For U16C G48C A57C, the yeast fitness was no more than 0.5. With U16C C46U the yeast fitness was 1.05. U16A G51A showed a yeast fitness of 0.752. With U16C U32G G56C G68A the yeast fitness was no more than 0.5. For U16A G48C C55G G67C A70U, the yeast fitness was 0.604. In the case of U16C A37G A42C G67A, the yeast fitness is reported as no more than 0.5. In the case of U16A G50C C55U U59G C66U G67A, the yeast fitness is reported as no more than 0.5. Variant U16A G58A G67U has a yeast fitness of no more than 0.5. In the case of U16C U26A G38C, the yeast fitness is reported as no more than 0.5. With U16C C33U A36C G56C the yeast fitness was no more than 0.5. In the case of U16C G18C A42G, the yeast fitness is reported as no more than 0.5. U16C A21C A37G A69G A70G gave a yeast fitness of no more than 0.5. For U16C G41A C49U, the yeast fitness was 0.605. Variant U16C U32G C34G U53A G63C has a yeast fitness of no more than 0.5. Work on U16C U26A G38C U47A C49A yielded a yeast fitness of no more than 0.5. For U16C C60G A65G, the yeast fitness was no more than 0.5. With U16C C31U C33U G63C the yeast fitness was no more than 0.5. With U16C C22U A65U the yeast fitness was no more than 0.5. In the case of U16C U26C A40C A43G G44A, the yeast fitness is reported as no more than 0.5. In the case of U16C A40C A57U, the yeast fitness is reported as 0.575. Work on U16C U28C C55U A57C G58A yielded a yeast fitness of no more than 0.5. For U16C A37C C55G C62U, the yeast fitness was no more than 0.5. In the case of U16C U26C, the yeast fitness is reported as 0.884. In the case of U16C U26A, the yeast fitness is reported as 0.973. U16C A40U A57C A70U gave a yeast fitness of 0.585. For U16C A57U, the yeast fitness was 0.686. U16C A43G showed a yeast fitness of 1.13. With U16C A21U the yeast fitness was 0.756. U16C C46U A69C gave a yeast fitness of 0.783. In the case of U16C G17C A21C C66U G68A, the yeast fitness is reported as no more than 0.5. Variant U16C G52A G56C has a yeast fitness of no more than 0.5. Variant U16A G48A C62G A69U has a yeast fitness of 0.629. For U16C C27A A45U C60G A65U, the yeast fitness was 0.542. Work on U16C U28C G52C yielded a yeast fitness of no more than 0.5. For U16C G44A C49U U54C G56C, the yeast fitness was no more than 0.5. Variant U16C C34G G44A A65U has a yeast fitness of no more than 0.5. Variant U16C U19A C29U has a yeast fitness of 0.615. With U16C A21U C31G the yeast fitness was 0.537. U16C C22U A70U showed a yeast fitness of 0.572. For U16C C30U C34G, the yeast fitness was 0.579. For U16C C24U C29A C31G C34G, the yeast fitness was no more than 0.5. U16C A42C U53A showed a yeast fitness of no more than 0.5. In the case of U16C C60G, the yeast fitness is reported as 0.658. For U16C C46G C55G C60G, the yeast fitness was 0.615. Work on U16C C55A A57U yielded a yeast fitness of no more than 0.5. U16C C55A A57C gave a yeast fitness of no more than 0.5. For U16C C29G C60U, the yeast fitness was 0.638. In the case of U16A U32C A42U, the yeast fitness is reported as 0.637. For U16C G18A C24G A45U U59G G68C, the yeast fitness was 0.537. Variant U16C G63A has a yeast fitness of 0.884. For U16C G25U U32C A69C, the yeast fitness was no more than 0.5. In the case of U16C C24U C29A U32A C46G A57C, the yeast fitness is reported as 0.522. Work on U16C U26A G67C yielded a yeast fitness of 0.657. With U16C C29U C62U the yeast fitness was 0.508. Variant U16C U35C A57C has a yeast fitness of 0.532. U16C A40C A57G C61U showed a yeast fitness of no more than 0.5. U16C A21U A43U C61G gave a yeast fitness of no more than 0.5. For U16C U28C A37C G56A U59C, the yeast fitness was no more than 0.5. U16C C29G gave a yeast fitness of 0.619. U16C C24U C30U C62A gave a yeast fitness of no more than 0.5. Variant U16C A42C A65U has a yeast fitness of 0.585. U16C G18C C24U A40U C55U U59A showed a yeast fitness of no more than 0.5. In the case of U16C A20U U32C, the yeast fitness is reported as 0.615. Work on U16C G44C C66U yielded a yeast fitness of no more than 0.5. U16C C33U A36C A45C U64G gave a yeast fitness of no more than 0.5. Variant U16C A70U has a yeast fitness of 0.902. In the case of U16C C22A A40G C60A, the yeast fitness is reported as no more than 0.5. For U16C A40U G52A C55A G56C, the yeast fitness was no more than 0.5. In the case of U16C C22U A40G A43U C46G C49G C62U, the yeast fitness is reported as 0.55. Variant U16C G25A C27A C29U G44A C55A has a yeast fitness of no more than 0.5. U16A U32C C34U showed a yeast fitness of no more than 0.5.
